≈ marks a conversion by molar mass, not a printed value.
What was measured:
[1] = solubility at pH 4; type: physicochemical; settings: buffer
Mus musculus [2] = species on record: Mus musculus; test: Anticonvulsant activity against audiogenic seizure model using DBA/2 mice; type: functional
Method in brief: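 Male DBA/2 mice, 3–4 weeks old (6.5–12 g, 20–23 days); iv dosing into retro-orbital sinus, tested 15 or 45 min later. Sound stimulus in enclosed chamber until tonic extension or max 60 s. Tonic seizure occurrence used for ED50 by probit analysis; each mouse used once per time/dose point.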

[3] = solubility at pH 7.4; type: physicochemical; settings: buffer
Method in brief: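 DMSO solution diluted 20-fold into PBS with 25 mM potassium phosphate pH 7.4 (final 5% DMSO) to precipitate; stirred 1 h at 22 °C, centrifuged 20000g 5 min; supernatant quantified by HPLC against DMSO standard.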

[4] = target: Voltage-dependent N-type calcium channel subunit alpha-1B (Homo sapiens, UniProt Q00975); test: Inhibition of N-type calcium channels in IMR32 human neuroblastoma cells; type: functional
Voltage-dependent N-type calcium channel subunit alpha-1B, sequence (Q00975 whole entry): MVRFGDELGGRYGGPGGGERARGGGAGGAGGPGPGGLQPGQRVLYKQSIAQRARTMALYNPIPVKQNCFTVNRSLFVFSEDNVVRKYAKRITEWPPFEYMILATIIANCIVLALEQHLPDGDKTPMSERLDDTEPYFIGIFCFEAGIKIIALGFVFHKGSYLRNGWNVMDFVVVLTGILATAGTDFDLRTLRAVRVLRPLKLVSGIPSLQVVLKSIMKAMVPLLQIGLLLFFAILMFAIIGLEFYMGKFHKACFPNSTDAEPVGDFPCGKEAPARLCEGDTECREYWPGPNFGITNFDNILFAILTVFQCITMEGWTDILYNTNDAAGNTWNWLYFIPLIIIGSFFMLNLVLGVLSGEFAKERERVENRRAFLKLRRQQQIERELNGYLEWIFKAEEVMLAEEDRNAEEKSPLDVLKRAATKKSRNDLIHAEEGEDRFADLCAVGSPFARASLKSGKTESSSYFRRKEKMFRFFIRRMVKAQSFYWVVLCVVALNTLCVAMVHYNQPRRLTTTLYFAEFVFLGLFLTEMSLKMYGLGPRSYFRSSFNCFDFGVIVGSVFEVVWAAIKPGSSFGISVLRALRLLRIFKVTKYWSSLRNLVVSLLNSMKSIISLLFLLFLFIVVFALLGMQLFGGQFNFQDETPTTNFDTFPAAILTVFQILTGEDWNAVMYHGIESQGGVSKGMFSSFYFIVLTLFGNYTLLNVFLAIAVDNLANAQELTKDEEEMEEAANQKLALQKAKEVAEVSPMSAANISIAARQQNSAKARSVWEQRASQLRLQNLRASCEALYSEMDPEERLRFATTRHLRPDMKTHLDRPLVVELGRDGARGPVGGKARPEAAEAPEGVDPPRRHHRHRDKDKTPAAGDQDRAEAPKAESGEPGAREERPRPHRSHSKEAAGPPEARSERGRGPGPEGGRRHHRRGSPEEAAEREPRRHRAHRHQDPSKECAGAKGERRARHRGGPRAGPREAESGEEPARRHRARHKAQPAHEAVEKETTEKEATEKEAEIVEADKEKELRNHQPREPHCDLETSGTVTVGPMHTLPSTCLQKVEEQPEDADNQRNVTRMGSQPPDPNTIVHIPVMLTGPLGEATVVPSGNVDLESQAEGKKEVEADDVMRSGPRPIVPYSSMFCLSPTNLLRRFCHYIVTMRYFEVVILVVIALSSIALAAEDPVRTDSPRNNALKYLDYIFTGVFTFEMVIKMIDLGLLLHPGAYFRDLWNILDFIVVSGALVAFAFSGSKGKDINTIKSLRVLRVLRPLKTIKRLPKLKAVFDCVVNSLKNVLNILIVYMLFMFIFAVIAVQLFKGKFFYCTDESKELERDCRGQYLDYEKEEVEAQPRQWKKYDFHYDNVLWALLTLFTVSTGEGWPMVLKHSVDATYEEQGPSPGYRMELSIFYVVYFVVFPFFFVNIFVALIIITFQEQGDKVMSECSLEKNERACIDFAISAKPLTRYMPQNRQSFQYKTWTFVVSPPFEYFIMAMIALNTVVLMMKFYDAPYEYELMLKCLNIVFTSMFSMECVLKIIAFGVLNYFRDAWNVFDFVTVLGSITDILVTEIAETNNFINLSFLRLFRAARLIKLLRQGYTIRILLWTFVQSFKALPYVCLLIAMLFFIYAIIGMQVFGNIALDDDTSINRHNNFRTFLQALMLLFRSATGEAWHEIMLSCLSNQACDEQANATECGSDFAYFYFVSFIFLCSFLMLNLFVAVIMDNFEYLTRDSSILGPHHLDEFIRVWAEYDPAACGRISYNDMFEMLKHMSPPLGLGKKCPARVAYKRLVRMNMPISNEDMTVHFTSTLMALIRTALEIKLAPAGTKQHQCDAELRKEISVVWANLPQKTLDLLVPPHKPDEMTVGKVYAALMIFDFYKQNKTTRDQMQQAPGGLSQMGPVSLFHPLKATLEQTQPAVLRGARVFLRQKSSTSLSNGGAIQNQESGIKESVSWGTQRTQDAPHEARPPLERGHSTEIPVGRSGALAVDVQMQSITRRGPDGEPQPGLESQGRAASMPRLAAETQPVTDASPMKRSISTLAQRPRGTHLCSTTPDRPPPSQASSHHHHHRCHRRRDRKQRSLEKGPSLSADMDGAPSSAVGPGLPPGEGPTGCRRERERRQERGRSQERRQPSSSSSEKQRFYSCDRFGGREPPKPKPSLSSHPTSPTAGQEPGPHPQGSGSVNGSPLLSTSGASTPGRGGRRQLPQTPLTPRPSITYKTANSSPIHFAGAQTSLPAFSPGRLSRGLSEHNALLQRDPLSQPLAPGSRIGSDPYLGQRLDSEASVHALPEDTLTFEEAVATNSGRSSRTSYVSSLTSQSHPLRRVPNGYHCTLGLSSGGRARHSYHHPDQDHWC
Method in brief: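 Differentiated IMR32 cells (dibutyryl cAMP 1 mM + BrdU 2.5 μM, 7–13 days), Indo-1 AM loaded; 10 min compound preincubation at 30 °C with 5 μM nitrendipine; high-K+ depolarization, fluorescence ratio 400/490 nm (ex 350 nm). Percent inhibition of K+-evoked Ca2+ rise; IC50 from five-point curves, four-parameter logistic fit.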

Mus musculus [5] = test: Anticonvulsant activity at 30 mg/kg tested against audiogenic seizure model using DBA/2 mice; type: functional
Method in brief: (§1)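 Male DBA/2 mice, 3–4 weeks old (6.5–12 g, 20–23 days), n = 5 per dose, given iv into retro-orbital sinus; tested 15 or 45 min post-dose with sound stimulus until tonic extension or max 60 s. Value is percentage of mice without tonic seizure.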

Mus musculus [6] = test: Anticonvulsant activity at 10 mg/kg tested against audiogenic seizure model using DBA/2 mice; type: functional; method in brief: as §1

Structure (SMILES) | IC50 [4] [nM] | Anticonulsant activity (Mus musculus [5]) [%] | also measured
CC(C)=CCN(c1ccc(OCc2ccccc2)cc1)C1CCN(C(=O)[C@@H](N)CC(C)C)CC1 | 670 |  | solubility [1]: 100000 µM (≈ 46400 µg/mL); ED50 (Mus musculus [2]): 6 mg/kg; solubility [3]: 87 µM (≈ 40.3 µg/mL)
CCN(c1ccc(OCc2ccccc2)cc1)C1CCN(C(=O)[C@H](CC(C)C)NC(=O)N2CCCCCC2)CC1 |  | 0 | 
CC(C)=CCN(C[C@H](C)NC(=O)[C@H](CC(C)C)NC(=O)N1CCCCCC1)c1ccc(OCc2ccccc2)cc1 | 1000 |  | 
CC(C)=CCN(c1ccc(OCc2ccccc2)cc1)C1CCN(C(=O)[C@H](CC(C)C)NCCC(C)C)CC1 |  |  | Anticonulsant activity (Mus musculus [6]): 20%
CC(C)=CCN(c1ccc(OCc2ccccc2)cc1)C1CCNCC1 | 4700 |  | 
CC(C)=CCN(c1ccc(OCc2ccccc2)cc1)C1CCN(C(=O)[C@H](CC(C)C)NC(=O)N2CCCCCC2)CC1 |  | 0 | 
CC(C)=CCN(c1ccc(OCc2ccccc2)cc1)C1CCCN(C(=O)[C@H](CC(C)C)NC(=O)N2CCCCCC2)C1 (stereo partly drawn) | 1500 |  | 
CC(C)C[C@H](NC(=O)N1CCCCCC1)C(=O)N1CCC(N(CCC(C)O)c2ccc(OCc3ccccc3)cc2)CC1 (stereo partly drawn) | 4600 |  | solubility [3]: 4 µM (≈ 2.37 µg/mL)
CC(C)C[C@H](NC(=O)N1CCCCCC1)C(=O)N1CCC(Nc2ccc(OCc3ccccc3)cc2)CC1 |  | 60 | 

— ChEMBL document CHEMBL1132688, “Synthesis of a series of 4-benzyloxyaniline analogues as neuronal N-type calcium channel blockers with improved anticonvulsant and analgesic properties” (J Med Chem, 1999)
